# Data taken from ChEMBL document CHEMBL1129283, “New sigma and 5-HT1A receptor ligands: omega-(tetralin-1-yl)-n-alkylamine derivatives” (J Med Chem, 1996).
# pKi: −log10 of the molar value.
# Columns and labels:
# [1] = molecular target: T1, 5-hydroxytryptamine receptor 1A (Rattus norvegicus, UniProt P19327); assay: Displacement of [3H]5-HT from rat hippocampal 5-hydroxytryptamine 1A receptor with 10e-6 M ketanserin; type: tissue-based, Hippocampus
# T1 sequence (P19327 whole entry): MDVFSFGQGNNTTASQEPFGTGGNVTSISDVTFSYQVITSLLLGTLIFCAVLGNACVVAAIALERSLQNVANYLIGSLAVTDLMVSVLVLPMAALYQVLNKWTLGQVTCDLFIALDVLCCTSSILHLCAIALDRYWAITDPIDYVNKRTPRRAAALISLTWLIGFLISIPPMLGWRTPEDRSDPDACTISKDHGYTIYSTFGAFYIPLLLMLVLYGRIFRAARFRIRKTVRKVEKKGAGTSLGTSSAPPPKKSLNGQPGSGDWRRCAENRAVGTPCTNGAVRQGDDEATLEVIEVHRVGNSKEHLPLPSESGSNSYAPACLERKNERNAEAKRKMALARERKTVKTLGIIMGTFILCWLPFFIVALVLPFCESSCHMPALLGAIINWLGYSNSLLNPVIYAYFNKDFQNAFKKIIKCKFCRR
# Procedure, shortened: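 Rat hippocampal membranes, preincubated 15 min at 37 °C in 50 mM Tris-HCl pH 7.6. Assay buffer was 50 mM Tris-HCl with 4 mM CaCl2, 5.7 mM ascorbic acid and […], pH 7.6. Used 20 nM [3H]5-HT, 15 min at 37 °C, then filtration. IC50 from 2–3 experiments in triplicate (6–9 concentrations); Ki by Cheng–Prusoff.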
# [2] = molecular target: Sigma non-opioid intracellular receptor 1 (Rattus norvegicus, UniProt Q9R0C9); assay: Inhibitory activity against Sigma opioid receptor type 1 isolated from whole rat membranes using [3H](+)-pentazocine as radioligand.
# Chain of Sigma non-opioid intracellular receptor 1 (Q9R0C9 whole entry): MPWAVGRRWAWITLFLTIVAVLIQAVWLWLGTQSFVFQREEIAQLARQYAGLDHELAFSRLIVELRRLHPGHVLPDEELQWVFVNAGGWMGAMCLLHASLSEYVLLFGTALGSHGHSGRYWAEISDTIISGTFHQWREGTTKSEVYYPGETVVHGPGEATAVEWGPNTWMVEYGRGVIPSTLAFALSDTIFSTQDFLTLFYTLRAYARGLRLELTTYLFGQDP
# Procedure, shortened: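 Membranes came from male Sprague–Dawley rat whole brain minus cerebellum and pons-medulla, in 50 mM Tris-HCl pH 7.8, washed four times. Incubated with [3H]-(+)-pentazocine 120 min at 25 °C, then filtered on polyethylenimine-soaked filters. Nonspecific binding was set with 10 µM haloperidol. IC50 from 2–3 experiments in triplicate (6–9 concentrations); Ki by Cheng–Prusoff.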
# [3] = Selectivity for 5-hydroxytryptamine 1A and sigma receptors; parameters: reference not given here
# Cavia porcellus = species: Cavia porcellus; assay: Selectivity for PCP and sigma receptors
SMILES,pKi [1],pKi [2],Selectivity [3],Selectivity (Cavia porcellus)
c1ccc2c(c1)CCCC2CCCN1CCN(C2=NCCCC2)CC1 (stereo unspecified),7.35,6.95,1,–
COc1cccc2c1CCCC2CCCN1CCN(C2CCCCC2)CC1 (stereo unspecified),7.54,7.15,–,–
COc1ccc2c(c1)C(CCCN1CCNCC1)CCC2 (stereo unspecified),< 5.84,–,–,–
COc1ccc2c(c1)C(CCCN1CCN(C3=NCCCC3)CC1)CCC2 (stereo unspecified),6.38,–,14,–
C1=C(CCCN2CCN(Cc3ccccc3)CC2)c2ccccc2CC1,6.67,–,–,–
COc1cccc2c1CCC=C2CCCN1CCN(Cc2ccccc2)CC1,–,–,> 10,–
COc1cccc2c1CCCC2CCCN1CCNCC1 (stereo unspecified),< 5.84,–,–,–

# Further lines, results first:
pKi [1],pKi [2],Selectivity [3],Selectivity (Cavia porcellus),SMILES
8.36,–,–,–,COc1cccc2c1CCCC2CCCNCCCc1ccccc1 (stereo unspecified)
7.85,–,0.05,8,COc1cccc2c1CCCC2CCCNCCNc1ccccc1 (stereo unspecified)
7.43,6.40,–,–,COc1cccc2c1CCCC2CCCCN1CCN(C2=NCCCC2)CC1 (stereo unspecified)
8.44,7.59,–,–,COc1cccc2c1CCCC2CCCN1CCN(Cc2ccccc2)CC1 (stereo unspecified)
7.50,–,–,–,COc1cccc2c1CCCC2CCCNCCc1ccccc1 (stereo unspecified)
7.64,–,–,–,COc1cccc2c1CCCC2CCCNCCC1CCCc2ccccc21 (stereo unspecified)
